Assay outcomes from PubChem.
NR1D1 modulator = modulators of Rev-erb alpha DNA binding, primary screen, biochemical, FITC-DNA, fluorescence polarization, uHTS | 370,000 compounds, 0.79% hits | activity, % at 10 µM | Nuclear receptor subfamily 1 group D member 1 (Homo sapiens), P20393 | AID 1259318, 2017 | Rev-erbα–FITC-DNA binding, 90 min;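 active means activity above about 14%, limit read from the data; passing the limit was not always enough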;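 further: 0% = DMSO wells with 35 nM protein and 100% = DMSO wells with 750 nM protein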
NR2E3 ag-1 = inhibitors of NR2E3-RetCOR corepressor binding, primary screen, NR2E3 agonist project, biochemical, TR-FRET, GST-NR2E3, biotin-RetCOR; AID 2300, 2010; 320,000 compounds, 0.12% hits; inhibition of corepressor binding, % at 4.78 µM; 1536-well; Photoreceptor-specific nuclear receptor (Homo sapiens), Q9Y5X4;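 active means percent inhibition above the cutoff of mean plus 3 SD of all tested compounds, set per screening campaign, cut at about 20% in these data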;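 further: 0% = DMSO wells and 100% = biotin wells as full block of FRET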
Target sequence (Q9Y5X4 whole entry, looked up): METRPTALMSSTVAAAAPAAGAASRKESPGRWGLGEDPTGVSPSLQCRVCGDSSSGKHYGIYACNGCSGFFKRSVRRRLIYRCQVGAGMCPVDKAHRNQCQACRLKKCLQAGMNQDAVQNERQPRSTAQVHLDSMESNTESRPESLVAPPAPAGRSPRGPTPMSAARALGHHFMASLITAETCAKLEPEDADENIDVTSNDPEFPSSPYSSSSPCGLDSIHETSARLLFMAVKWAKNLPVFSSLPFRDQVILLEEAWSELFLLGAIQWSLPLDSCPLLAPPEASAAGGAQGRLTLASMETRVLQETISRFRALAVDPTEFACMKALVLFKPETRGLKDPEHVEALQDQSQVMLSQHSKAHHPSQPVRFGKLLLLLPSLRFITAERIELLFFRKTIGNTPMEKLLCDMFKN
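Assay system: NR2E3–RetCOR corepressor complex. Quantity: 1.35 nM GST-NR2E3. Buffer or medium: pH 7.5 Tris-based buffer. Reagent: biotinylated RetCOR corepressor at 7 nM final. Schedule: 5 h at 4 °C. Detection: TR-FRET, emission read at 617 and 671 nm. Replicates: one well per compound, singlicate testing.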
PG9 Ab binder = binders of HIV-1 gp120 antibody PG9, primary screen, biochemical, TR-FRET | 360,000 compounds, 0.43% hits | inhibition, % at 6.7 µM | HIV-1 gp120 / PG9 antibody interaction | AID 624416, 2012 | TR-FRET gp120-PG9 antibody binding; in the data active means inhibition above about 8.5%
NR2E3 ag-2 = NR2E3 agonists in two-hybrid cells, primary screen, cell-based, luminescence, CHO-S, Gal4-NCOR/VP16-NR2E3 | inhibition of corepressor binding, % at 3.98 µM | 360,000 compounds, 0.35% hits | AID 602229, 2012 | luciferase;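 active means inhibition above the mean of all tested compounds plus 3 SD, cut at about 70% in these data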;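 further: 0% = DMSO with NR2E3 transfected cells and 100% = cells lacking NR2E3 construct; higher means lower luciferase signal from less NR2E3 corepressor binding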
NR1D1 mod conf = modulators of Rev-erb alpha DNA binding, confirmation, biochemical, FITC-DNA, fluorescence polarization, single point; shares compounds with NR1D1 modulator; 90 min; activation, % at 25 µM; 3,000 compounds, 61% hits;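 active means activation at or above a set limit, or at least 3 SD above the negative control mean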;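 further: 0% = 35 nM protein with DMSO and 100% = 750 nM protein high control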
RORg DNA counter = modulation of RORgamma DNA binding, dose response, counter-screen for Rev-erb alpha modulator project, biochemical, fluorescence polarization, FITC-DNA; shares compounds with NR1D1 modulator; purified RORgamma protein-FITC-DNA binding; IC50, µM; 910 compounds, 8% hits;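 active means Compounds whose fitted half-maximal concentration for disrupting protein-DNA binding is below 10 micromolar; the record names Rev-erb in its text, so the target is in doubt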
The depositor's hits bear a star. The list is not random: actives were taken first. Their share in the collection is about 1.4%.

What do the screens show for `Cn1c(SCC(=O)NC2CCCCC2)nnc1-c1cc2cc(Cl)ccc2o1`?
NR1D1 modulator: 101*; NR2E3 ag-1: 0; PG9 Ab binder: -1; NR2E3 ag-2: -2; NR1D1 mod conf: 27*

How did Cc1cc(NC(=O)COC(=O)C2CC(=O)N(c3ccc(Cl)cc3)C2)no1 (centres undefined) do in these assays?
NR1D1 modulator: 22*; NR2E3 ag-1: 2; PG9 Ab binder: 0; NR2E3 ag-2: -7; NR1D1 mod conf: -8

How did CCCNC(=O)/C(C#N)=C1\N=C(NC(=O)c2cccs2)c2ccccc21 do in these assays?
NR1D1 modulator: 30*; NR2E3 ag-1: 0; PG9 Ab binder: -2; NR2E3 ag-2: -31; NR1D1 mod conf: 21*

What do the screens show for `Cc1c(C(=O)O)nn(-c2cccc(C(F)(F)F)c2)c(=O)c1C#N`?
NR1D1 modulator: 2; NR2E3 ag-1: 0; PG9 Ab binder: 0; NR2E3 ag-2: -20

How did N#Cc1ccc(Oc2ccc(-c3nc4ccccc4nc3-c3ccccc3)cc2)cc1C#N do in these assays?
NR1D1 modulator: 23*; NR2E3 ag-1: 6; PG9 Ab binder: 2; NR2E3 ag-2: -13; NR1D1 mod conf: 38*; RORg DNA counter: >40

How did OC[C@H]1OC(O)[C@@H](O)[C@@H](O)[C@@H]1O (some centres undefined) do in these assays?
NR1D1 modulator: 5; NR2E3 ag-1: 5; PG9 Ab binder: -2; NR2E3 ag-2: -4

Results for Oc1ccc(/C=C/c2ccccc2F)c2cccnc12 ?
NR1D1 modulator: -4

Results for Cc1ccc2nc(-c3ccccc3O)c(Nc3ccc4c(c3)OCCO4)n2c1 ?
NR1D1 modulator: -4; NR2E3 ag-1: -2; PG9 Ab binder: -1; NR2E3 ag-2: -4

How did CC(=O)Nc1cc(-c2ccc(C(=O)N3CCOCC3)cc2)cn2c(-c3cccc(C(F)(F)F)c3)cnc12 do in these assays?
NR1D1 modulator: -1; PG9 Ab binder: 1; NR2E3 ag-2: -15

What do the screens show for `CCCCNc1c2c3c(cccc3n(C)c1=O)C(=O)c1ccccc1-2`?
NR2E3 ag-1: -1; NR2E3 ag-2: -16

How did Cc1ccc(-n2cc(CCCCCCCCC(=O)O)nn2)cc1 do in these assays?
NR1D1 modulator: -1; NR2E3 ag-1: 6; PG9 Ab binder: -2; NR2E3 ag-2: -9

Results for CCOC(=O)c1c(-c2ccccc2)csc1NC(=O)/C(C#N)=C\c1ccc(O)c(OC)c1 ?
NR1D1 modulator: 42*; PG9 Ab binder: -2; NR2E3 ag-2: -46; NR1D1 mod conf: 12*

Results for CCN1C(=O)CSC1=NC1C2CC3CC(C2)CC1C3 (centres undefined) ?
NR1D1 modulator: 42*; NR2E3 ag-1: 2; PG9 Ab binder: -1; NR2E3 ag-2: -40; NR1D1 mod conf: 48*; RORg DNA counter: >40

Results for CCCc1cc(=O)[nH]c(SCC(=O)Nc2cc(S(=O)(=O)N3CCCCC3)ccc2Cl)n1 ?
NR1D1 modulator: -10; PG9 Ab binder: -1; NR2E3 ag-2: 23

What do the screens show for `COc1cc(NC(=O)C2CCCN2S(=O)(=O)c2ccc3c(c2)CCC(=O)N3)cc(OC)c1` (centres undefined)?
NR1D1 modulator: 2; NR2E3 ag-1: -3; PG9 Ab binder: 1; NR2E3 ag-2: -3

What do the screens show for `O=C(Nc1ccon1)c1sc2cc(Cl)ccc2c1Cl`?
NR1D1 modulator: 25*; NR2E3 ag-1: -13; PG9 Ab binder: -2; NR2E3 ag-2: 8; NR1D1 mod conf: 15

What do the screens show for `COc1ccc(NC(=O)c2oc3cc(C)c(C)cc3c2C)c(OC)c1`?
NR1D1 modulator: 21*; NR2E3 ag-1: 2; PG9 Ab binder: -1; NR2E3 ag-2: 6; NR1D1 mod conf: 4

What do the screens show for `COc1ccc(CN2C(=O)c3cccc4cccc(c34)C2=O)cc1`?
NR1D1 modulator: 23*; NR2E3 ag-1: -1; PG9 Ab binder: 0; NR2E3 ag-2: -4; NR1D1 mod conf: 15*

Results for CCCCOc1ncnc2c1[nH]c1ccc(OC)cc12 ?
NR1D1 modulator: -3; NR2E3 ag-1: 2; PG9 Ab binder: 0

Results for Cc1nc(-c2ccccc2)nc2[nH]c(-c3ccccc3)cc(=O)c12 ?
NR1D1 modulator: 90*; NR2E3 ag-1: 2; PG9 Ab binder: 7; NR2E3 ag-2: 12; NR1D1 mod conf: 81*; RORg DNA counter: >40

Results for COc1ccc(NC(=O)/C(C#N)=C/c2ccc(Br)o2)cc1 ?
NR1D1 modulator: -26; NR2E3 ag-1: 6; PG9 Ab binder: 1; NR2E3 ag-2: -5

Results for COc1ccc(OCCC(=O)OCC(=O)NC(=O)NC(C)(C)C)cc1 ?
NR1D1 modulator: -5; NR2E3 ag-1: 2; PG9 Ab binder: -1; NR2E3 ag-2: -12

What do the screens show for `O=[N+]([O-])c1ccc(Cl)c(CN2CCN(c3ncccn3)CC2)c1`?
NR1D1 modulator: -6; NR2E3 ag-1: -2; PG9 Ab binder: -1; NR2E3 ag-2: -12

Results for CCOc1cc2[nH]c(=S)n(Cc3ccc(C(=O)NCCCN(CC)CC)cc3)c(=O)c2cc1OCC ?
NR1D1 modulator: 3; NR2E3 ag-1: 2; PG9 Ab binder: -1; NR2E3 ag-2: 11

Results for O=C(Nc1ccccc1)c1cc2c(=O)c3ccccc3oc2nc1C(F)(F)F ?
NR1D1 modulator: 46*; NR2E3 ag-1: -2; PG9 Ab binder: 5; NR2E3 ag-2: 3; NR1D1 mod conf: 34*; RORg DNA counter: >40

How did O=C(CSc1nnnn1-c1ccc2c(c1)OCCO2)c1cccc2c1OCCO2 do in these assays?
NR1D1 modulator: 107*; NR2E3 ag-1: -1; PG9 Ab binder: -2; NR2E3 ag-2: -58; NR1D1 mod conf: 81*; RORg DNA counter: >40

What do the screens show for `Oc1ccccc1-c1nc(N2CCCC2)c2ccccc2n1`?
NR1D1 modulator: 134*; NR2E3 ag-1: 1; PG9 Ab binder: -2; NR2E3 ag-2: -3; NR1D1 mod conf: 69*; RORg DNA counter: 6.9*

Results for COc1cccc(-c2nc(CS(=O)(=O)CC(=O)Nc3cccc(C)c3C)c(C)o2)c1 ?
NR1D1 modulator: 19*; NR2E3 ag-1: 4; PG9 Ab binder: 1; NR2E3 ag-2: 25; NR1D1 mod conf: 9

What do the screens show for `COc1ccc(CCn2c(O)c(C=Nc3cccc(F)c3)c(=O)[nH]c2=O)cc1OC`?
NR1D1 modulator: 38*; NR2E3 ag-1: -2; PG9 Ab binder: 3; NR2E3 ag-2: -18; NR1D1 mod conf: 1
